Experimental data reported in ChEMBL document CHEMBL3112409, “A novel class of ion displacement ligands as antagonists of the αIIbβ3 receptor that limit conformational reorganization of the receptor” (Bioorg Med Chem Lett, 2014).
Active and inactive are the calls of the source. The rule behind the calls is not given here. Positions of bridges follow the written chain, without caps; N, C: chain ends. Non-standard residues stand in square brackets, D forms with d. Residues, ends and D or L forms follow the SMILES beside them. hArg = N=C(N)NCCCC[C@H](N)C(=O)O; Mpa = O=C(O)CCS

Experiments:
[1] = Antiplatelet activity in platelet (unknown origin) assessed as inhibition of platelet aggregation; type: functional, cell-based
[2] = biological target: T1, Integrin alpha-IIb/beta-3 (Homo sapiens) (UniProt P05106+P08514); assay: Inhibition of […] receptor (unknown origin) assessed as inhibition of platelet adhesion at 50 uM
[3] = biological target: T1, Integrin alpha-IIb/beta-3 (Homo sapiens); assay: Inhibition of […] receptor (unknown origin) assessed as inhibition of platelet adhesion at 1 uM
[4] = biological target: T1, Integrin alpha-IIb/beta-3 (Homo sapiens); assay: Inhibition of […] receptor (unknown origin) assessed as inhibition of platelet adhesion at 100 uM
[5] = Oral bioavailability in dog at 26.5 to 53 mg/kg; type: ADME, organism-based, Canis lupus familiaris; conditions: in vivo
[6] = Clearance in dog at 53 mg/kg, po; type: ADME, organism-based, Canis lupus familiaris; design: dose 53 mg/kg, route oral; conditions: in vivo
[7] = Clearance in dog at 26.5 mg/kg, po; type: ADME, organism-based, Canis lupus familiaris; design: dose 26.5 mg/kg, route oral; conditions: in vivo
[8] = Clearance in dog at 26.5 mg/kg, iv; type: ADME, organism-based, Canis lupus familiaris; design: dose 26.5 mg/kg, route intravenous; conditions: in vivo
[9] = tested on: Canis familiaris; assay: Volume of distribution in dog at 53 mg/kg, po; type: ADME, organism-based, Canis lupus familiaris; design: dose 53 mg/kg, route oral; conditions: in vivo
[10] = tested on: Canis familiaris; assay: Volume of distribution in dog at 26.5 mg/kg, po; type: ADME, organism-based, Canis lupus familiaris; design: dose 26.5 mg/kg, route oral; conditions: in vivo
[11] = AUC (infinity) in dog at 53 mg/kg, po; type: ADME, organism-based, Canis lupus familiaris; design: time infinity, dose 53 mg/kg, route oral; conditions: plasma
[12] = Volume of distribution in dog at 26.5 mg/kg, iv; type: ADME, organism-based, Canis lupus familiaris; design: dose 26.5 mg/kg, route intravenous; conditions: in vivo
[13] = AUC (infinity) in dog at 26.5 mg/kg, po; type: ADME, organism-based, Canis lupus familiaris; design: time infinity, dose 26.5 mg/kg, route oral; conditions: plasma
[14] = AUC (infinity) in dog at 26.5 mg/kg, iv; type: ADME, organism-based, Canis lupus familiaris; design: time infinity, dose 26.5 mg/kg, route intravenous; conditions: plasma
[15] = Terminal elimination rate constant in dog at 53 mg/kg, po; type: ADME, organism-based, Canis lupus familiaris; design: dose 53 mg/kg, route oral; conditions: in vivo
[16] = Terminal elimination rate constant in dog at 26.5 mg/kg, po; type: ADME, organism-based, Canis lupus familiaris; design: dose 26.5 mg/kg, route oral; conditions: in vivo
[17] = Terminal elimination rate constant in dog at 26.5 mg/kg, iv; type: ADME, organism-based, Canis lupus familiaris; design: dose 26.5 mg/kg, route intravenous; conditions: in vivo
[18] = Elimination half life in dog at 53 mg/kg, po; type: ADME, organism-based, Canis lupus familiaris; design: dose 53 mg/kg, route oral; conditions: in vivo, read-out: beta t1/2
[19] = Elimination half life in dog at 26.5 mg/kg, iv; type: ADME, organism-based, Canis lupus familiaris; design: dose 26.5 mg/kg, route intravenous; conditions: in vivo, read-out: beta t1/2
[20] = Elimination half life in dog at 26.5 mg/kg, po; type: ADME, organism-based, Canis lupus familiaris; design: dose 26.5 mg/kg, route oral; conditions: in vivo, read-out: beta t1/2
[21] = Cmax in dog at 53 mg/kg, po; type: ADME, organism-based, Canis lupus familiaris; design: dose 53 mg/kg, route oral; conditions: in vivo
[22] = Cmax in dog at 26.5 mg/kg, po; type: ADME, organism-based, Canis lupus familiaris; design: dose 26.5 mg/kg, route oral; conditions: in vivo
[23] = Tmax in dog at 53 mg/kg, po; type: ADME, organism-based, Canis lupus familiaris; design: dose 53 mg/kg, route oral; conditions: in vivo
[24] = Cmax in dog at 26.5 mg/kg, iv; type: ADME, organism-based, Canis lupus familiaris; design: dose 26.5 mg/kg, route intravenous; conditions: in vivo
[25] = Tmax in dog at 26.5 mg/kg, iv; type: ADME, organism-based, Canis lupus familiaris; design: dose 26.5 mg/kg, route intravenous; conditions: in vivo
[26] = Tmax in dog at 26.5 mg/kg, po; type: ADME, organism-based, Canis lupus familiaris; design: dose 26.5 mg/kg, route oral; conditions: in vivo
[27] = biological target: T1, Integrin alpha-IIb/beta-3 (Homo sapiens); conditions: 10 uM
[28] = tested on: Liver microsome; assay: Intrinsic clearance in rat liver microsomes; type: ADME
[29] = biological target: hERG (KCNH2) (Homo sapiens, UniProt Q12809); assay: Inhibition of human ERG channel at 25 uM
[30] = Intrinsic clearance in mouse liver microsomes; type: ADME, Microsome
[31] = Thermodynamic solubility of the compound at pH 8.5 by CLND method; type: physicochemical; conditions: buffer
How it was run: (§1)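 Triplicate solubility measurements in aqueous buffer at the pH named in each line. Quantified by chemiluminescent nitrogen detection (CLND) and reported in μg/mL. An LC method was also run alongside.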

[32] = Thermodynamic solubility of the compound at pH 12 by CLND method; type: physicochemical; conditions: buffer; how it was run: as §1
[33] = Thermodynamic solubility of the compound at pH 7.4 by CLND method; type: physicochemical; conditions: buffer; how it was run: as §1
[34] = Kinetic solubility of the compound at pH 12 by CLND method; type: physicochemical; conditions: buffer
[35] = Thermodynamic solubility of the compound at pH 6.6 by CLND method; type: physicochemical; conditions: buffer; how it was run: as §1
[36] = Kinetic solubility of the compound at pH 7.4 by CLND method; type: physicochemical; conditions: buffer
[37] = Kinetic solubility of the compound at pH 8.5 by CLND method; type: physicochemical; conditions: buffer
[38] = Kinetic solubility of the compound at pH 6.6 by CLND method; type: physicochemical; conditions: buffer
[39] = Metabolic stability in mouse plasma after 60 mins; type: ADME, cell-free; conditions: read-out: Stability
How it was run: (§2)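 Stability in mouse plasma run in triplicate; percent remaining read at 15, 60 and 120 min.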

[40] = Metabolic stability in mouse plasma after 120 mins; type: ADME, cell-free; conditions: read-out: Stability; how it was run: as §2
[41] = Metabolic stability in mouse plasma after 15 mins; type: ADME, cell-free; conditions: read-out: Stability; how it was run: as §2
[42] = Fraction unbound in whole blood (unknown origin); type: ADME, tissue-based
[43] = Fraction unbound in plasma (unknown origin); type: ADME, cell-free
[44] = Metabolic stability in mouse hepatocytes assessed as compound remaining after 120 mins; type: ADME, cell-based, Hepatocyte; conditions: read-out: Stability
[45] = biological target: Integrin alpha-V/beta-3 (Homo sapiens) (UniProt P05106+P06756); assay: Antagonist activity at alphaVbeta3 receptor (unknown origin); type: protein-complex assay
[46] = tested on: Liver microsome; assay: Intrinsic clearance in human liver microsomes; type: ADME
How it was run: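 Liver microsomal stability run in parallel for mouse, rat and human microsomes. Intrinsic clearance reported in μL/min/mg protein, with microsomal half-life in min.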

Sequence of hERG (KCNH2) (Q12809 whole entry): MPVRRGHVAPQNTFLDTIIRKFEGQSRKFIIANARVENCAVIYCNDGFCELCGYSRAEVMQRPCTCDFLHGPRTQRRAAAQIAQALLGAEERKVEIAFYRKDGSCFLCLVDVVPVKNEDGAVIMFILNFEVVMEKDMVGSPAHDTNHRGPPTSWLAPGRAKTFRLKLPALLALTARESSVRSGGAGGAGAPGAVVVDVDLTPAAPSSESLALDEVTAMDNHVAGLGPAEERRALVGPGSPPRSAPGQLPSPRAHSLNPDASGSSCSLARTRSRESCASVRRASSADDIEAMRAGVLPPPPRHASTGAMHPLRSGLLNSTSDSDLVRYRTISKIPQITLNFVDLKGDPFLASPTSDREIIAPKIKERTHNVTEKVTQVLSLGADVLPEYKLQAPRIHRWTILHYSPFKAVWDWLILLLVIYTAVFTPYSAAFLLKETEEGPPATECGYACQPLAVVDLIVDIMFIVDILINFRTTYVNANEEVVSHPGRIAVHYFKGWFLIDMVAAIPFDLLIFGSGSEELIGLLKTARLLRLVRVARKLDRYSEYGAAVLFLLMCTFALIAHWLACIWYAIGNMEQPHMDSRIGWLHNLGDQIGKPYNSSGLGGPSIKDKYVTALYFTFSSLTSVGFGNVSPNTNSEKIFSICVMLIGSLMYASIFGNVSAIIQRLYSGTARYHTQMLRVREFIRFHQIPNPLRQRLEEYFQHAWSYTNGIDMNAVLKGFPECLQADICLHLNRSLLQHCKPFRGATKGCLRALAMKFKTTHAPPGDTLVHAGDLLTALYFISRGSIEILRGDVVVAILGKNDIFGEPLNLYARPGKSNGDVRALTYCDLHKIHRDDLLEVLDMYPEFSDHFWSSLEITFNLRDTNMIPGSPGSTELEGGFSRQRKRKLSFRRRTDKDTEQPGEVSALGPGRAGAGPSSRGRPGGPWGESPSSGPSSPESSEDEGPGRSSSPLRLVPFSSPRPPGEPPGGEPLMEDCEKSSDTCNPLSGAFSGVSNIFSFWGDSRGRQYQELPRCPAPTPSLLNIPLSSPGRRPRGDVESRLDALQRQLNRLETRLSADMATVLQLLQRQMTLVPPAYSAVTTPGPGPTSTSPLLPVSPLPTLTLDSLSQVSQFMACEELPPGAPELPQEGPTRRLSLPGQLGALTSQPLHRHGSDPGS

O=C(O)c1ccc(-c2nn3c(=O)cc(N4CCNCC4)nc3s2)cc1
IC50 [1]: 6.5 µM | inhibition [2]: 49%

NCC(=O)Nc1cc(CO)cc(-c2nn3c(=O)cc(N4CCNCC4)nc3s2)c1
IC50 [1]: 0.075 µM | inhibition [3]: 89%

CCc1nn2c(=O)cc(N3CCCCC3)nc2s1
IC50 [1]: > 100 µM | inhibition [4]: 23%

C[C@H](N)C(=O)Nc1cccc(-c2nn3c(=O)cc(N4CCNCC4)nc3s2)c1
IC50 [1]: 5.87 µM | inhibition [4]: 66%

NCC(=O)Nc1cc(-c2nn3c(=O)cc(N4CCNCC4)nc3s2)ccn1
IC50 [1]: 0.033 µM | inhibition [3]: 98%

N=C(N)NCCCC[C@@H]1NC(=O)CCSSC[C@@H](C(N)=O)NC(=O)[C@@H]2CCCN2C(=O)[C@H](Cc2c[nH]c3ccccc23)NC(=O)[C@H](CC(=O)O)NC(=O)CNC1=O [EPTIFIBATIDE] ([Mpa][hArg]GDWPC-NH2; disulfide 1-7)
IC50 [1]: 0.012 µM

O=c1cc(N2CCNCC2)nc2sc(-c3ccccc3)nn12
IC50 [1]: 3 µM | inhibition [4]: 56%

CCc1nn2c(=O)cc(N3CCNCC3)nc2s1
IC50 [1]: 4 µM | bioavailability [5]: 92% | CL/F [6]: 18.7 mL/min/kg | CL/F [7]: 16.8 mL/min/kg | clearance [8]: 15.9 mL/min/kg | Vd [9]: 2.9476 L/kg | Vd [10]: 3.4669 L/kg | AUC(0-inf) [11]: 47200 ng·h/mL | Vd [12]: 2.37 L/kg | AUC(0-inf) [13]: 27200 ng·h/mL | AUC(0-inf) [14]: 28000 ng·h/mL | k el [15]: 0.000107 s⁻¹ | k el [16]: 8e-05 s⁻¹ | k el [17]: 0.000113 s⁻¹ | half-life [18]: 1.82 h | half-life [19]: 1.7 h | half-life [20]: 2.45 h | Cmax [21]: 11900 ng/mL | Cmax [22]: 7800 ng/mL | Tmax [23]: 0.5 h | Cmax [24]: 28800 ng/mL | Tmax [25]: 0.175 h | Tmax [26]: 0.555 h

O=C(O)c1cccc(-c2nn3c(=O)cc(N4CCNCC4)nc3s2)c1
IC50 [1]: 80 µM | inhibition [2]: 37%

CCCCS(=O)(=O)N[C@@H](Cc1ccc(OCCCCC2CCNCC2)cc1)C(=O)O
inhibition [27]: 88%

O=C(O)CNc1cccc(-c2nn3c(=O)cc(N4CCNCC4)nc3s2)c1
IC50 [1]: 2 µM | inhibition [2]: 78%

NCC(=O)Nc1cccc(-c2nn3c(=O)cc(N4CCNCC4)nc3s2)c1
CLH [28]: 2.83 µL/min/mg | inhibition at 25 µM [29]: < 5% | CLH [30]: 0.684 µL/min/mg | Therm_solubility [31]: 46.2 µg/mL | Therm_solubility [32]: > 400 µg/mL | Therm_solubility [33]: 28 µg/mL | Kinetic_solubility [34]: 43.4 µg/mL | Therm_solubility [35]: 41.8 µg/mL | Kinetic_solubility [36]: 34.6 µg/mL | Kinetic_solubility [37]: 36.1 µg/mL | Kinetic_solubility [38]: 35.8 µg/mL | remaining at 1 h [39]: 93.3% | remaining at 2 h [40]: 84.5% | remaining at 0.25 h [41]: 97.5% | inhibition [3]: 83%

NCC(=O)Nc1cc(O)cc(-c2nn3c(=O)cc(N4CCNCC4)nc3s2)c1
IC50 [1]: 0.1 µM | inhibition [3]: 69%

CC(C)(C)c1nn2c(=O)cc(N3CCNCC3)nc2s1
IC50 [1]: 4 µM | inhibition [2]: 35%

CCc1nn2c(=O)cc(N3CCN(C)CC3)nc2s1
IC50 [1]: > 100 µM | inhibition [4]: 35%

CCc1nn2c(=O)cc(N3CCOCC3)nc2s1
IC50 [1]: 49 µM | inhibition [4]: 20%

NCC(=O)Nc1cncc(-c2nn3c(=O)cc(N4CCNCC4)nc3s2)c1 [ZALUNFIBAN]
Fu [42]: > 85% | Fu [43]: > 30% | remaining at 2 h [44]: > 95% | Activity [45]: inactive | CLH [46]: 23.2 µL/min/mg | inhibition at 25 µM [29]: < 5% | Therm_solubility [31]: > 400 µg/mL | Therm_solubility [32]: > 400 µg/mL | Therm_solubility [33]: 239.5 µg/mL | Kinetic_solubility [34]: > 57.8 µg/mL | Therm_solubility [35]: 340.4 µg/mL | Kinetic_solubility [36]: > 57.8 µg/mL | Kinetic_solubility [37]: > 57.8 µg/mL | Kinetic_solubility [38]: > 57.8 µg/mL | remaining at 1 h [39]: 99.5% | remaining at 2 h [40]: 91.7% | remaining at 0.25 h [41]: 100% | IC50 [1]: 0.045 µM | inhibition [3]: 93%

CCc1nn2c(=O)c(F)c(N3CCNCC3)nc2s1
IC50 [1]: 8.3 µM | inhibition [4]: 41%
